Published values of several laboratories.
Lines come from different studies, so protocols differ.
Cell line: HepG2
Effect on: cell growth or viability

Compound	test	setting	IC50
Cc1ccc2nc(-c3ccc(Cl)cc3Cl)[nH]c2c1	MTT	48 h	30.7 µM
Oc1ncnc2cc(Nc3nc(-c4ccc(Cl)cc4)cs3)ccc12	MTT	–	9.36 µM
Cc1ccc(-c2cc(-c3ccc4oc(=O)cc(C)c4c3O)nc(N)n2)cc1	MTT	72 h	> 128 µg/mL
CCOc1ccc(-c2nc3ccccc3[nH]2)cc1	MTT	48 h	43.1 µM
O=Cc1ccc(CO)o1	WST-1	48 h	77.7 µM
CC1=C(O)C(=O)C=C2C1=CC=C1[C@@]2(C)CC[C@@]2(C)[C@@H]3C[C@](C)(C(=O)OCCCn4ccc5ccccc54)CC[C@]3(C)CC[C@]12C	MTT	48 h	> 100 µM
CCN(CC)CCn1cccc1/C=N/NC(=O)Nc1cc2c(Nc3ccc(F)c(Cl)c3)ncnc2cc1O[C@H]1CCOC1	MTT	72 h	0.54 µM
O=c1[nH]cc(F)c(=O)[nH]1	WST-1	48 h	21.4 µM
COC(=O)CN=c1scc(-c2ccccc2)n1-c1ccccc1OC	MTT	72 h	22.7 µM
COc1cc2ncnc(Nc3ccc(F)c(Cl)c3)c2cc1NC(=O)N/N=C/c1cccn1CCCN1CCN(C)CC1	MTT	72 h	0.08 µM
COc1ccc(-c2nc3ccc(C)cc3[nH]2)cc1O	MTT	48 h	59.8 µM
Cc1cc(=O)oc2ccc(-c3cc(-c4ccccc4)nc(N)n3)c(O)c12	MTT	72 h	> 128 µg/mL
COc1cc2ncnc(Nc3ccc(F)c(Cl)c3)c2cc1NC(=O)N/N=C/CN1CCOCC1	MTT	72 h	4.42 µM
COc1cccc2c1C(=O)c1c(O)c3c(c(O)c1C2=O)C[C@@](O)(C(=O)CO)C[C@@H]3O[C@H]1C[C@H](N)[C@H](O)[C@H](C)O1	SRB	–	0.37 µM
Cl.Oc1cccc2c1[nH]c1c(C3=CC4(O)CC/C=C\CCCCN5CCC3C3(CC6/C=C\CCCCN6C43)C5)nccc12 (single isomer, unassigned; (+))	neutral red	48 h	1.5 µg/mL
COc1ccc(-c2csc(Nc3ccc4c(O)ncnc4c3)n2)cc1	MTT	–	17.3 µM
CCN(CC)CCn1cccc1/C=N/NC(=O)Nc1cc2c(Nc3ccc(F)c(Cl)c3)ncnc2cc1OC	MTT	72 h	1.62 µM
C[C@H]1O[C@@H](n2cc(F)c(=O)[nH]c2=O)[C@H](O)[C@@H]1O	CCK-8	48 h	> 50 µM
Oc1ccccc1-c1nc2ccccc2[nH]1	MTT	48 h	68.3 µM
COc1cccc2c1C(=O)c1c(O)c3c(c(O)c1C2=O)C[C@@](O)(C(=O)CO)C[C@@H]3O[C@H]1C[C@H](N)[C@H](O)[C@H](C)O1	MTT	48 h	0.1 µM
COc1ccc(-c2cc(-c3ccc4oc(=O)cc(C)c4c3O)nc(N)n2)cc1	MTT	72 h	> 128 µg/mL
COc1cc2ncnc(Nc3ccc(F)c(Cl)c3)c2cc1NC(=O)N/N=C/c1cccn1CCCN1CCOCC1	MTT	72 h	0.12 µM
Clc1ccc(-c2nc3ccccc3[nH]2)c(Cl)c1	MTT	48 h	37.5 µM
COCCCOC(=O)[C@]1(C)CC[C@]2(C)CC[C@]3(C)C4=CC=C5C(=CC(=O)C(O)=C5C)[C@]4(C)CC[C@@]3(C)[C@@H]2C1	MTT	48 h	0.94 µM
O=c1c(O)c(-c2ccc(O)c(O)c2)oc2cc(O)cc(O)c12	WST-1	48 h	10.1 µM

Compound	test	setting	IC50
COc1cccc(-c2nc3ccccc3n2Cc2ccccc2)c1	MTT	–	40.7 µM
O=[N+]([O-])c1ccc(-c2csc(Nc3ccc4c(O)ncnc4c3)n2)cc1	MTT	–	6.87 µM
Fc1ccc(-c2nc3ccccc3[nH]2)cc1	MTT	48 h	35.8 µM
Cc1ccc(NC(=O)NNC(=O)c2ccc(Nc3nccc(-c4cccnc4)n3)cc2)cc1	MTT	24 h	> 40 µM
c1cnc2c(c1)ccc1cccnc12	MTT	48 h	> 50 µM
CC(C)(C)NC(=O)NNC(=O)c1ccc(Nc2nccc(-c3ccc(Cl)cc3)n2)cc1	MTT	–	4.48 µM
CCCCc1ccc2[nH]c(NC(=O)OC)nc2c1	CCK-8	72 h	0.044 µM
O=C(N/N=C/c1cccn1CCCN1CCCCC1)Nc1cc2c(Nc3ccc(F)c(Cl)c3)ncnc2cc1O[C@H]1CCOC1	MTT	72 h	0.52 µM
CC(=O)O[C@@]12CO[C@@H]1C[C@H](O)[C@@]1(C)C(=O)[C@H](O)C3=C(C)[C@@H](OC(=O)[C@H](O)[C@@H](NC(=O)OC(C)(C)C)c4ccccc4)C[C@@](O)([C@@H](OC(=O)c4ccccc4)[C@H]21)C3(C)C	CCK-8	72 h	0.11 µM
CC1=C(O)C(=O)C=C2C1=CC=C1[C@@]2(C)CC[C@@]2(C)[C@@H]3C[C@](C)(C(=O)OCCCOc4ccccc4)CC[C@]3(C)CC[C@]12C	MTT	48 h	3.04 µM
COC(=O)CN=c1scc(-c2ccccc2)n1-c1ccccc1[N+](=O)[O-]	MTT	–	15.4 µM
CCCCNC(=O)NNC(=O)c1ccc(Nc2nccc(-c3ccccn3)n2)cc1	MTT	24 h	15.7 µM
CN1CCN(CCCn2cccc2/C=N/NC(=O)Nc2cc3c(Nc4ccc(F)c(Cl)c4)ncnc3cc2O[C@H]2CCOC2)CC1	MTT	72 h	0.68 µM
Cc1cc(C)n(-c2nc(Nc3ccc(Br)cc3)nc(N3CCOCC3)n2)n1	MTT	72 h	3.01 µM
COc1cc2ncnc(Nc3ccc(F)c(Cl)c3)c2cc1NC(=O)N/N=C/c1cccn1CCN1CCCCC1	MTT	72 h	0.05 µM
Cc1ccc(-c2csc(Nc3ccc4c(O)ncnc4c3)n2)cc1	MTT	–	12.6 µM
COC1=C2C[C@@H](C)C[C@H](OC)[C@H](O)[C@@H](C)/C=C(\C)[C@H](OC(N)=O)[C@@H](OC)/C=C\C=C(/C)C(=O)NC(=CC1=O)C2=O	MTT	–	0.041 µM
COc1ccnc(-c2cc(OC)ccn2)c1	MTT	48 h	> 50 µM
OCc1ccc2c(c1C#Cc1ccc(O)cc1)C(c1ccc(O)cc1)(c1ccc(O)cc1)c1cc(O)ccc1-2	MTT	48 h	> 50 µM
COc1ccc(NC(=O)NNC(=O)c2cccc(Nc3nccc(-c4cccnc4)n3)c2)c(OC)c1	MTT	24 h	> 40 µM
CC1=C(O)C(=O)C=C2C1=CC=C1[C@@]2(C)CC[C@@]2(C)[C@@H]3C[C@](C)(C(=O)OCCCCCO)CC[C@]3(C)CC[C@]12C	MTT	48 h	10.1 µM
Oc1c(Br)cc(Br)c2cccnc12	MTT	48 h	> 100 µM
Cc1ccc2nc(-c3ccc([N+](=O)[O-])cc3)n(Cc3ccccc3)c2c1	MTT	–	6.74 µM
CC(=O)Oc1ccc2c(c1)C(C)=CC(C)(C)N2Cc1ccccc1	MTT	72 h	36 µM
